Reference: ChEMBL document CHEMBL5058577, “EUbOPEN Chemogenomics Library 2 (Multiplex)” (2022)

Test system: Fibroblast
Experiment: Multiplex assay against human fibroblast
Assay type: toxicity, cell-based
Summary of the method: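 Four dyes were applied at seeding to live cells: Hoechst33342, BioTracker Green Microtubule Cytoskeleton Dye, MitoTracker Red and Annexin V Alexa Fluor 680. Imaging after compound addition used a CQ1 microscope at 37°C and 5% CO2. CellPathfinder machine-learning gating then sorted cells into Hoechst high-intensity objects or normal cells, normal cells into healthy, pyknosed or fragmented nuclei, and pyknosed cells into mitotic or apoptotic, with tubulin, mitochondrial-mass and membrane-permeability phenotypes given as per cents of healthy-nucleus cells.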

[1] = 12 h, 1 µM, compound concentration 1 uM, replicate 1
[2] = 12 h, 1 µM, compound concentration 1 uM, replicate 2
[3] = 12 h, 10 µM, compound concentration 10 uM, replicate 1
[4] = 12 h, 10 µM, compound concentration 10 uM, replicate 2
[5] = 24 h, 1 µM, compound concentration 1 uM, replicate 1
[6] = 24 h, 1 µM, compound concentration 1 uM, replicate 2
[7] = 24 h, 10 µM, compound concentration 10 uM, replicate 1
[8] = 24 h, 10 µM, compound concentration 10 uM, replicate 2
[9] = 48 h, 1 µM, compound concentration 1 uM, replicate 1
[10] = 48 h, 1 µM, compound concentration 1 uM, replicate 2
[11] = 48 h, 10 µM, compound concentration 10 uM, replicate 1
[12] = 48 h, 10 µM, compound concentration 10 uM, replicate 2

CCc1nn2c(C)cc(C)nc2c1Cc1ccc(-c2nnc(C3CCNCC3)o2)cc1
Population Apoptotic (%) [1]: 34% | Population Fragmented Nuclei (%) [1]: 17% | Population Healthy Nuclei (%) [1]: 63% | Population Hoechst High Intensity Objects (%) [1]: 2% | Population Membrane Permeable-Phenotype (%) [1]: 2% | Population Mitochondria Different-Phenotype (%) [1]: 5% | Population Mitotic Cells (%) [1]: 65% | Population Normal (%) [1]: 97% | Population Pyknosed Nuclei (%) [1]: 19% | Population Tubulin-Different-Phenotype (%) [1]: 35% | Total Cell Count [1]: 153 | Population Apoptotic (%) [2]: 45% | Population Fragmented Nuclei (%) [2]: 19% | Population Healthy Nuclei (%) [2]: 46% | Population Hoechst High Intensity Objects (%) [2]: 6% | Population Mitochondria Different-Phenotype (%) [2]: 13% | Population Mitotic Cells (%) [2]: 54% | Population Normal (%) [2]: 93% | Population Pyknosed Nuclei (%) [2]: 33% | Population Tubulin-Different-Phenotype (%) [2]: 62% | Total Cell Count [2]: 167 | Population Apoptotic (%) [3]: 51% | Population Fragmented Nuclei (%) [3]: 19% | Population Healthy Nuclei (%) [3]: 62% | Population Hoechst High Intensity Objects (%) [3]: 5% | Population Membrane Permeable-Phenotype (%) [3]: 0% | Population Mitochondria Different-Phenotype (%) [3]: 19% | Population Mitotic Cells (%) [3]: 48% | Population Normal (%) [3]: 94% | Population Pyknosed Nuclei (%) [3]: 18% | Population Tubulin-Different-Phenotype (%) [3]: 72% | Total Cell Count [3]: 188 | Population Apoptotic (%) [4]: 14% | Population Fragmented Nuclei (%) [4]: 38% | Population Healthy Nuclei (%) [4]: 44% | Population Hoechst High Intensity Objects (%) [4]: 3% | Population Membrane Permeable-Phenotype (%) [4]: 5% | Population Mitochondria Different-Phenotype (%) [4]: 14% | Population Mitotic Cells (%) [4]: 85% | Population Normal (%) [4]: 96% | Population Pyknosed Nuclei (%) [4]: 17% | Population Tubulin-Different-Phenotype (%) [4]: 79% | Total Cell Count [4]: 162 | Population Apoptotic (%) [5]: 52% | Population Fragmented Nuclei (%) [5]: 17% | Population Healthy Nuclei (%) [5]: 68% | Population Hoechst High Intensity Objects (%) [5]: 1% | Population Membrane Permeable-Phenotype (%) [5]: 0% | Population Mitochondria Different-Phenotype (%) [5]: 3% | Population Mitotic Cells (%) [5]: 47% | Population Normal (%) [5]: 98% | Population Pyknosed Nuclei (%) [5]: 13% | Population Tubulin-Different-Phenotype (%) [5]: 35% | Total Cell Count [5]: 153 | Population Apoptotic (%) [6]: 56% | Population Fragmented Nuclei (%) [6]: 26% | Population Healthy Nuclei (%) [6]: 49% | Population Hoechst High Intensity Objects (%) [6]: 7% | Population Membrane Permeable-Phenotype (%) [6]: 6% | Population Mitochondria Different-Phenotype (%) [6]: 15% | Population Mitotic Cells (%) [6]: 43% | Population Normal (%) [6]: 92% | Population Pyknosed Nuclei (%) [6]: 23% | Population Tubulin-Different-Phenotype (%) [6]: 65% | Total Cell Count [6]: 177 | Population Apoptotic (%) [7]: 53% | Population Fragmented Nuclei (%) [7]: 17% | Population Healthy Nuclei (%) [7]: 64% | Population Hoechst High Intensity Objects (%) [7]: 9% | Population Membrane Permeable-Phenotype (%) [7]: 0% | Population Mitochondria Different-Phenotype (%) [7]: 22% | Population Mitotic Cells (%) [7]: 46% | Population Normal (%) [7]: 90% | Population Pyknosed Nuclei (%) [7]: 17% | Population Tubulin-Different-Phenotype (%) [7]: 79% | Total Cell Count [7]: 185 | Population Apoptotic (%) [8]: 56% | Population Fragmented Nuclei (%) [8]: 40% | Population Healthy Nuclei (%) [8]: 42% | Population Hoechst High Intensity Objects (%) [8]: 3% | Population Membrane Permeable-Phenotype (%) [8]: 11% | Population Mitochondria Different-Phenotype (%) [8]: 16% | Population Mitotic Cells (%) [8]: 44% | Population Normal (%) [8]: 96% | Population Tubulin-Different-Phenotype (%) [8]: 80% | Total Cell Count [8]: 151 | Population Apoptotic (%) [9]: 76% | Population Fragmented Nuclei (%) [9]: 21% | Population Healthy Nuclei (%) [9]: 70% | Population Hoechst High Intensity Objects (%) [9]: 4% | Population Membrane Permeable-Phenotype (%) [9]: 1% | Population Mitochondria Different-Phenotype (%) [9]: 2% | Population Mitotic Cells (%) [9]: 23% | Population Normal (%) [9]: 95% | Population Pyknosed Nuclei (%) [9]: 7% | Population Tubulin-Different-Phenotype (%) [9]: 32% | Total Cell Count [9]: 172 | Population Apoptotic (%) [10]: 62% | Population Fragmented Nuclei (%) [10]: 30% | Population Healthy Nuclei (%) [10]: 54% | Population Membrane Permeable-Phenotype (%) [10]: 3% | Population Mitochondria Different-Phenotype (%) [10]: 12% | Population Mitotic Cells (%) [10]: 37% | Population Pyknosed Nuclei (%) [10]: 14% | Population Tubulin-Different-Phenotype (%) [10]: 54% | Total Cell Count [10]: 168 | Population Apoptotic (%) [11]: 84% | Population Fragmented Nuclei (%) [11]: 23% | Population Healthy Nuclei (%) [11]: 62% | Population Hoechst High Intensity Objects (%) [11]: 9% | Population Membrane Permeable-Phenotype (%) [11]: 0% | Population Mitochondria Different-Phenotype (%) [11]: 16% | Population Mitotic Cells (%) [11]: 15% | Population Normal (%) [11]: 90% | Population Pyknosed Nuclei (%) [11]: 13% | Population Tubulin-Different-Phenotype (%) [11]: 73% | Total Cell Count [11]: 208 | Population Apoptotic (%) [12]: 54% | Population Fragmented Nuclei (%) [12]: 45% | Population Healthy Nuclei (%) [12]: 47% | Population Hoechst High Intensity Objects (%) [12]: 2% | Population Membrane Permeable-Phenotype (%) [12]: 2% | Population Mitochondria Different-Phenotype (%) [12]: 17% | Population Mitotic Cells (%) [12]: 45% | Population Normal (%) [12]: 97% | Population Pyknosed Nuclei (%) [12]: 7% | Population Tubulin-Different-Phenotype (%) [12]: 78% | Total Cell Count [12]: 161

N[C@](CC1c2ccccc2Oc2ccccc21)(C(=O)O)[C@H]1C[C@@H]1C(=O)O
Population Apoptotic (%) [1]: 44% | Population Fragmented Nuclei (%) [1]: 12% | Population Healthy Nuclei (%) [1]: 73% | Population Hoechst High Intensity Objects (%) [1]: 4% | Population Membrane Permeable-Phenotype (%) [1]: 0% | Population Mitochondria Different-Phenotype (%) [1]: 1% | Population Mitotic Cells (%) [1]: 56% | Population Normal (%) [1]: 95% | Population Pyknosed Nuclei (%) [1]: 13% | Population Tubulin-Different-Phenotype (%) [1]: 27% | Total Cell Count [1]: 189 | Population Apoptotic (%) [2]: 58% | Population Fragmented Nuclei (%) [2]: 18% | Population Healthy Nuclei (%) [2]: 59% | Population Hoechst High Intensity Objects (%) [2]: 1% | Population Membrane Permeable-Phenotype (%) [2]: 7% | Population Mitotic Cells (%) [2]: 41% | Population Normal (%) [2]: 98% | Population Pyknosed Nuclei (%) [2]: 21% | Population Tubulin-Different-Phenotype (%) [2]: 37% | Total Cell Count [2]: 113 | Population Apoptotic (%) [3]: 50% | Population Fragmented Nuclei (%) [3]: 13% | Population Healthy Nuclei (%) [3]: 66% | Population Hoechst High Intensity Objects (%) [3]: 1% | Population Membrane Permeable-Phenotype (%) [3]: 2% | Population Mitochondria Different-Phenotype (%) [3]: 2% | Population Mitotic Cells (%) [3]: 50% | Population Normal (%) [3]: 98% | Population Pyknosed Nuclei (%) [3]: 20% | Population Tubulin-Different-Phenotype (%) [3]: 22% | Total Cell Count [3]: 203 | Population Apoptotic (%) [4]: 26% | Population Fragmented Nuclei (%) [4]: 20% | Population Healthy Nuclei (%) [4]: 59% | Population Hoechst High Intensity Objects (%) [4]: 7% | Population Membrane Permeable-Phenotype (%) [4]: 0% | Population Mitochondria Different-Phenotype (%) [4]: 7% | Population Mitotic Cells (%) [4]: 73% | Population Normal (%) [4]: 92% | Population Tubulin-Different-Phenotype (%) [4]: 33% | Total Cell Count [4]: 119 | Population Apoptotic (%) [5]: 68% | Population Fragmented Nuclei (%) [5]: 12% | Population Healthy Nuclei (%) [5]: 73% | Population Hoechst High Intensity Objects (%) [5]: 2% | Population Membrane Permeable-Phenotype (%) [5]: 2% | Population Mitochondria Different-Phenotype (%) [5]: 2% | Population Mitotic Cells (%) [5]: 32% | Population Normal (%) [5]: 97% | Population Pyknosed Nuclei (%) [5]: 13% | Population Tubulin-Different-Phenotype (%) [5]: 25% | Total Cell Count [5]: 183 | Population Apoptotic (%) [6]: 33% | Population Fragmented Nuclei (%) [6]: 27% | Population Healthy Nuclei (%) [6]: 49% | Population Hoechst High Intensity Objects (%) [6]: 4% | Population Membrane Permeable-Phenotype (%) [6]: 6% | Population Mitochondria Different-Phenotype (%) [6]: 1% | Population Mitotic Cells (%) [6]: 66% | Population Normal (%) [6]: 95% | Population Pyknosed Nuclei (%) [6]: 22% | Population Tubulin-Different-Phenotype (%) [6]: 44% | Total Cell Count [6]: 123 | Population Apoptotic (%) [7]: 57% | Population Fragmented Nuclei (%) [7]: 10% | Population Healthy Nuclei (%) [7]: 68% | Population Hoechst High Intensity Objects (%) [7]: 1% | Population Membrane Permeable-Phenotype (%) [7]: 1% | Population Mitochondria Different-Phenotype (%) [7]: 3% | Population Mitotic Cells (%) [7]: 42% | Population Normal (%) [7]: 98% | Population Pyknosed Nuclei (%) [7]: 20% | Population Tubulin-Different-Phenotype (%) [7]: 30% | Total Cell Count [7]: 193 | Population Apoptotic (%) [8]: 35% | Population Fragmented Nuclei (%) [8]: 18% | Population Healthy Nuclei (%) [8]: 66% | Population Hoechst High Intensity Objects (%) [8]: 2% | Population Mitochondria Different-Phenotype (%) [8]: 4% | Population Mitotic Cells (%) [8]: 64% | Population Normal (%) [8]: 97% | Population Pyknosed Nuclei (%) [8]: 15% | Population Tubulin-Different-Phenotype (%) [8]: 34% | Total Cell Count [8]: 113 | Population Apoptotic (%) [9]: 62% | Population Fragmented Nuclei (%) [9]: 17% | Population Healthy Nuclei (%) [9]: 68% | Population Hoechst High Intensity Objects (%) [9]: 2% | Population Membrane Permeable-Phenotype (%) [9]: 0% | Population Mitochondria Different-Phenotype (%) [9]: 2% | Population Mitotic Cells (%) [9]: 37% | Population Normal (%) [9]: 97% | Population Pyknosed Nuclei (%) [9]: 14% | Population Tubulin-Different-Phenotype (%) [9]: 26% | Total Cell Count [9]: 189 | Population Apoptotic (%) [10]: 23% | Population Fragmented Nuclei (%) [10]: 36% | Population Healthy Nuclei (%) [10]: 48% | Population Hoechst High Intensity Objects (%) [10]: 8% | Population Membrane Permeable-Phenotype (%) [10]: 9% | Population Mitochondria Different-Phenotype (%) [10]: 5% | Population Mitotic Cells (%) [10]: 76% | Population Normal (%) [10]: 91% | Population Tubulin-Different-Phenotype (%) [10]: 65% | Total Cell Count [10]: 125 | Population Apoptotic (%) [11]: 45% | Population Fragmented Nuclei (%) [11]: 14% | Population Healthy Nuclei (%) [11]: 68% | Population Hoechst High Intensity Objects (%) [11]: 5% | Population Membrane Permeable-Phenotype (%) [11]: 1% | Population Mitochondria Different-Phenotype (%) [11]: 2% | Population Mitotic Cells (%) [11]: 54% | Population Normal (%) [11]: 94% | Population Pyknosed Nuclei (%) [11]: 16% | Population Tubulin-Different-Phenotype (%) [11]: 32% | Total Cell Count [11]: 198 | Population Apoptotic (%) [12]: 27% | Population Fragmented Nuclei (%) [12]: 27% | Population Healthy Nuclei (%) [12]: 63% | Population Hoechst High Intensity Objects (%) [12]: 3% | Population Membrane Permeable-Phenotype (%) [12]: 2% | Population Mitotic Cells (%) [12]: 72% | Population Normal (%) [12]: 96% | Population Pyknosed Nuclei (%) [12]: 9% | Population Tubulin-Different-Phenotype (%) [12]: 28% | Total Cell Count [12]: 115
